The source made the active and inactive calls. No cut-off for these calls is given here.
How the values were obtained:
Rhizopus arrhizus [1] = assay: Antifungal activity against Rhizopus oryzae RHPOR1 assessed as reduction in microbial growth after 24 hrs by broth microdilution method; format: functional
Summary of the method: (§1)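 CLSI M38 broth microdilution in RPMI 1640 buffered to pH 7.0 with MOPS. Drugs were diluted in DMSO then medium; final range 0.032-16 mg/L. Conidia or sporangiospores came from 7-day potato dextrose agar cultures; diluted (2×) inocula were 0.9×10^4–4.7×10^4 CFU/mL. Incubation at 35 °C, read at 48 h except Zygomycetes at 24 h. MIC read visually as lowest concentration preventing 100% growth; duplicate.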

Rhizopus arrhizus [2] = assay: Antifungal activity against Rhizopus oryzae RHPOR2 assessed as reduction in microbial growth after 24 hrs by broth microdilution method; format: functional; summary of the method: as §1
Mucor circinelloides = assay: Antifungal activity against Mucor circinelloides MURI1 assessed as reduction in microbial growth after 24 hrs by broth microdilution method; format: functional; summary of the method: as §1
Fusarium sp. = assay: Antifungal activity against Fusarium sp. assessed as reduction in microbial growth […] by broth microdilution method; format: functional
Scedosporium apiospermum = assay: Antifungal activity against Scedosporium apiospermum SCAP1 assessed as reduction in microbial growth […] by broth microdilution method; format: functional
[3] = system: Pichia kudriavzevii (Candida krusei); assay: Antifungal activity against fluconazole-resistant Candida krusei CAKR7 assessed as reduction in microbial growth after 24 hrs by resazurin staining based spectrofluorometric method; conditions: CAKR7, 24 h
[4] = system: Pichia kudriavzevii (Candida krusei); assay: Antifungal activity against fluconazole-resistant Candida krusei CAKR8 assessed as reduction in microbial growth after 24 hrs by resazurin staining based spectrofluorometric method; conditions: CAKR8, 24 h
Aspergillus fumigatus [5] = assay: Antifungal activity against Aspergillus fumigatus ASFU76 assessed as reduction in microbial growth after 48 hrs by resazurin staining based spectrofluorometric method; format: functional
Summary of the method: (§2)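 A. fumigatus conidia counted by microscope and inoculated at 10^4 cells mL⁻¹ in RPMI 1640 with 0.165 M MOPS, 2% glucose and antibiotics. Drugs were dissolved in DMSO (fluconazole in water), then diluted in medium. Plates ran 48 h at 37 °C, then resazurin for 20 h, read by fluorescence at ex 550/em 590 nm. MIC is 80% growth inhibition by linear regression; triplicate, mean±SD.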

Aspergillus fumigatus [6] = assay: Antifungal activity against Aspergillus fumigatus ASFU7 assessed as reduction in microbial growth after 48 hrs by resazurin staining based spectrofluorometric method; format: functional; summary of the method: as §2
Aspergillus fumigatus [7] = assay: Antifungal activity against Aspergillus fumigatus ASFU77 assessed as reduction in microbial growth after 48 hrs by resazurin staining based spectrofluorometric method; format: functional; summary of the method: as §2
Candida albicans [8] = assay: Antifungal activity against Candida albicans DSY292 harboring Erg1l G464S/R467K/Y132 mutant infected in Swiss mouse assessed as survival at 15 mg/kg, po after 8 days; format: functional, organism-based; conditions: time 8.0 day
Summary of the method: (§3)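 Swiss mice (~25 g) immunosuppressed with prednisolone 30 mg/kg s.c. one day before challenge; day 0 i.v. infection with C. albicans blastoconidia (5.10⁶ yeast/mL, 100 µL). Oral dosing 1 h post-infection, once daily for 5 days, 10 mg/kg (CAAL93) or 15 mg/kg (DSY292), vehicle 40% DMSO/25% Tween80/35% olive oil. Mice given 50% grapefruit juice ad libitum. Survival followed 14 days (log-rank Mantel-Cox).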

Candida albicans [9] = assay: Antifungal activity against fluconazole-susceptible Candida albicans CAAL93 assessed as reduction in microbial growth after 24 hrs by resazurin staining based spectrofluorometric method; format: functional
Summary of the method: (§4)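 Yeasts in RPMI 1640 with 0.165 M MOPS, 2% glucose and antibiotics, final 10³ cells mL⁻¹. Drugs in DMSO (fluconazole in water) were diluted in medium. Plates ran 24 h at 37 °C, then resazurin for 4 h, fluorescence ex 550/em 590 nm. MIC is 50% growth inhibition by linear regression; triplicate, mean±SD.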

Candida albicans [10] = assay: Antifungal activity against fluconazole-resistant Candida albicans DSY735 over expression of CDR1/CDR2 assessed as reduction in microbial growth after 24 hrs by resazurin staining based spectrofluorometric method; format: functional
Summary of the method: (§5)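 Broth microdilution in RPMI 1640 with 0.165 M MOPS, 2% glucose and antibiotics; yeast inoculum at 10³ cells mL⁻¹ final. Compounds were dissolved in DMSO (fluconazole in water) and diluted in medium, then incubated 24 h at 37 °C. Viability was read by resazurin fluorescence (ex 550/em 590 nm) after 4 h. MIC was taken as 50% growth inhibition, by linear regression; triplicate experiments.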

Candida albicans [11] = assay: Antifungal activity against fluconazole-resistant Candida albicans DSY292 harboring Erg1l G464S/R467K/Y132 mutant assessed as reduction in microbial growth after 24 hrs by resazurin staining based spectrofluorometric method; format: functional; summary of the method: as §5
Nakaseomyces glabratus = assay: Antifungal activity against fluconazole-sensitive Candida glabrata CAGL2 assessed as reduction in microbial growth after 24 hrs by resazurin staining based spectrofluorometric method; format: functional; summary of the method: as §4
Candida albicans [12] = assay: Inhibition of sterol biosynthesis in Candida albicans CAAL93 assessed as zymosterol level at 10 ng/ml after 18 hrs by GC-MS analysis (reference value: 1.6%); format: functional; design: scale not given: the % may be the effect or the level left
Summary of the method: (§6)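 C. albicans CAAL93 blastospores were grown 18 h at 35 °C with stirring in 50 mL Sabouraud broth, with drug added before incubation. Cells were pelleted and saponified in ethanolic KOH at 80 °C for 60 min, and sterols extracted with hexane. Analysis by GC-MS (EI 70 eV, splitless injection at 250 °C, helium carrier); sterols identified by fragmentation pattern.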

Candida albicans [13] = assay: Inhibition of sterol biosynthesis in Candida albicans CAAL93 assessed as ergosterol level at 10 ng/ml after 18 hrs by GC-MS analysis (reference value: 89.7%); format: functional; design: scale not given: the % may be the effect or the level left; summary of the method: as §6
Candida albicans [14] = assay: Inhibition of sterol biosynthesis in Candida albicans CAAL93 assessed as fecosterol level at 10 ng/ml after 18 hrs by GC-MS analysis relative to control; format: functional; design: scale not given: the % may be the effect or the level left; summary of the method: as §6
Candida albicans [15] = assay: Inhibition of sterol biosynthesis in Candida albicans CAAL93 assessed as 14alpha-methylfecosterol level at 10 ng/ml after 18 hrs by GC-MS analysis relative to control; format: functional; design: scale not given: the % may be the effect or the level left; summary of the method: as §6
Candida albicans [16] = assay: Inhibition of sterol biosynthesis in Candida albicans CAAL93 assessed as ergostadienol level at 10 ng/ml after 18 hrs by GC-MS analysis (reference value: 1.6%); format: functional; design: scale not given: the % may be the effect or the level left; summary of the method: as §6
Candida albicans [17] = assay: Inhibition of sterol biosynthesis in Candida albicans CAAL93 assessed as episterol level at 10 ng/ml after 18 hrs by GC-MS analysis (reference value: 2%); format: functional; design: scale not given: the % may be the effect or the level left; summary of the method: as §6
Candida albicans [18] = assay: Inhibition of sterol biosynthesis in Candida albicans CAAL93 assessed as lanosterol level at 10 ng/ml after 18 hrs by GC-MS analysis (reference value: 1.6%); format: functional; design: scale not given: the % may be the effect or the level left; summary of the method: as §6
Candida albicans [19] = assay: Inhibition of sterol biosynthesis in Candida albicans CAAL93 assessed as eburicol level at 10 ng/ml after 18 hrs by GC-MS analysis relative to control; format: functional; design: scale not given: the % may be the effect or the level left; summary of the method: as §6
Candida albicans [20] = assay: Inhibition of sterol biosynthesis in Candida albicans CAAL93 assessed as other sterols level at 10 ng/ml after 18 hrs by GC-MS analysis (Rvb < 1%); format: functional; design: scale not given: the % may be the effect or the level left; summary of the method: as §6
Candida albicans [21] = assay: Antifungal activity against Candida albicans CAAL93 infected in Swiss mouse assessed as survival at 10 mg/kg, po after 14 days relative to control; format: functional; conditions: 336 h, time 14 day; summary of the method: as §3
Candida albicans [22] = assay: Antifungal activity against Candida albicans CAAL93 infected in Swiss mouse assessed as reduction in kidney fungal burden at 10 mg/kg, po after 14 days; format: functional, organism-based; conditions: time 14.0 day
Candida albicans [23] = assay: Antifungal activity against Candida albicans DSY292 harboring Erg1l G464S/R467K/Y132 mutant infected in Swiss mouse assessed as survival at 15 mg/kg, po after 5 days; format: functional, organism-based; conditions: time 5.0 day; summary of the method: as §3

Structure (SMILES) | MIC (Rhizopus arrhizus [1]) | MIC (Rhizopus arrhizus [2]) | MIC (Mucor circinelloides) | MIC (Fusarium sp.) | MIC (Scedosporium apiospermum) | MIC [3] | MIC [4] | MIC (Aspergillus fumigatus [6]) | MIC (Aspergillus fumigatus [7]) | other results
C[C@@H](n1ncc2cccn2c1=O)[C@](O)(Cn1cncn1)c1ccc(F)cc1F | 4 µg/mL | 8 µg/mL | 16 µg/mL | > 16 µg/mL | > 16 µg/mL | 0.625 µg/mL | 1.15 µg/mL |  |  | 
C[C@@H](n1ncc2cc(-c3ccc(C#N)cc3)cn2c1=O)[C@](O)(Cn1cncn1)c1ccc(F)cc1F | 0.125 µg/mL | 0.25 µg/mL | 0.75 µg/mL | 10 µg/mL | > 16 µg/mL | 0.058 µg/mL | 0.101 µg/mL | > 100 µg/mL | > 100 µg/mL | MIC (Aspergillus fumigatus [5]): > 100 µg/mL
C[C@@H](n1ncc2cc(-c3ccccc3)cn2c1=O)[C@](O)(Cn1cncn1)c1ccc(F)cc1F |  |  |  |  |  | 0.013 µg/mL | 0.014 µg/mL |  |  | 
C[C@@H](n1ncc2cc(-c3ccc([N+](=O)[O-])cc3)cn2c1=O)[C@](O)(Cn1cncn1)c1ccc(F)cc1F | 0.0625 µg/mL | 0.25 µg/mL | 0.25 µg/mL | 12 µg/mL | > 16 µg/mL | 0.066 µg/mL | 0.039 µg/mL |  |  | 
C[C@@H](c1ncncc1F)[C@](O)(Cn1cncn1)c1ccc(F)cc1F [VORICONAZOLE] |  | 8 µg/mL | > 8 µg/mL | 6 µg/mL | 0.5 µg/mL | 0.817 µg/mL | 0.24 µg/mL |  |  | Survival (Candida albicans [8]): inactive
C[C@@H](n1ncc2cc(Br)cn2c1=O)[C@](O)(Cn1cncn1)c1ccc(F)cc1F | 4 µg/mL | 8 µg/mL | 8 µg/mL | > 16 µg/mL | 4 µg/mL | 0.251 µg/mL | 0.076 µg/mL | 6.66 µg/mL | 6.74 µg/mL | MIC (Candida albicans [9]): 0.002 µg/mL; MIC (Candida albicans [10]): 0.14 µg/mL; MIC (Candida albicans [11]): 0.155 µg/mL; MIC (Nakaseomyces glabratus): 0.014 µg/mL
CC[C@@H]([C@H](C)O)n1ncn(-c2ccc(N3CCN(c4ccc(OC[C@@H]5CO[C@@](Cn6cncn6)(c6ccc(F)cc6F)C5)cc4)CC3)cc2)c1=O [POSACONAZOLE] | 0.19 µg/mL | 0.5 µg/mL | 0.19 µg/mL | > 8 µg/mL | 1.25 µg/mL |  |  |  |  | 
C[C@@H]1[C@H](O)[C@@H](C)/C=C/C=C/C=C/C=C/C=C/C=C/C=C/[C@H](O[C@@H]2O[C@H](C)[C@@H](O)[C@H](N)[C@@H]2O)C[C@@H]2O[C@](O)(C[C@@H](O)C[C@@H](O)[C@H](O)CC[C@@H](O)C[C@@H](O)CC(=O)O[C@H]1C)C[C@H](O)[C@H]2C(=O)O [AMPHOTERICIN B] | 0.19 µg/mL | 0.5 µg/mL | 0.19 µg/mL | 12 µg/mL | > 8 µg/mL |  |  |  |  | 
OC(Cn1cncn1)(Cn1cncn1)c1ccc(F)cc1F [FLUCONAZOLE] |  |  |  |  |  | > 3 µg/mL | > 10 µg/mL |  |  | Activity (Candida albicans [12]): 2.8%; Activity (Candida albicans [13]): 57.8%; Activity (Candida albicans [14]): 2.8%; Activity (Candida albicans [15]): 2%; Activity (Candida albicans [16]): 3.2%; Activity (Candida albicans [17]): 8.8%; Activity (Candida albicans [18]): 13.1%; Activity (Candida albicans [19]): 2.2%; Activity (Candida albicans [20]): 7.3%; survival at 10 mg/kg (Candida albicans [21]): 100%; Activity (Candida albicans [22]): Active; Survival (Candida albicans [23]): inactive
CCC(C)n1ncn(-c2ccc(N3CCN(c4ccc(OCC5COC(Cn6cncn6)(c6ccc(Cl)cc6Cl)O5)cc4)CC3)cc2)c1=O (configuration not stated) [ITRACONAZOLE] | 0.19 µg/mL | 1.12 µg/mL | 0.19 µg/mL | > 16 µg/mL | 0.5 µg/mL |  |  | 0.5 µg/mL | > 100 µg/mL | 
